Data set [1] deals with serotonin transporter (SERT). The conditions noted are these: read-out: Ki (affinity); in vitro binding assays; ref [23]-[25]; cited from earlier work.
Data set [2] addresses T1, SERT (Rattus norvegicus, UniProt P31652). The data set can be described thus: quantitative in vitro autoradiography with [18F]FPBM on rat brain sections. The data set is classed as binding. The conditions noted are these: n = 3. An outline of the steps:
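Coronal 20 μm cryostat sections from left-lesioned (6-OHDA) male Sprague Dawley rat brains were preincubated for 20 min at room temperature in 50 mM Tris/120 mM NaCl, pH 7.4, then dried. They were incubated for 1 hr at room temperature in that buffer containing [18F]FPBM (166-178 Bq/μL), rinsed cold 2 × 45 min, and exposed to film for 24 hrs with calibration standards. % change = ((R − cerebellum) − (L − cerebellum))/(R − cerebellum) × 100, averaged over rostral-striatum sections.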

The target in data set [3] is T1, SERT. The data set is classed as in vivo. An outline of the steps:
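Rats under 1.5-2.5% isoflurane were scanned on a Philips Mosaic animal PET after tail-vein [18F]FPBM (37-51 MBq lesioned; 43-57 MBq normal controls). Dynamic acquisition ran 4 hrs: 5-min frames for 2 hrs, then 15-min frames. Lesioned rats were apomorphine-screened (0.05 mg/kg s.c.) and rescanned 7-20 days later. ROI time-activity points were summed per region; left-striatum change = ((R−CB)−(L−CB))/(R−CB)×100.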

For data set [4] the following is noted: normal rats, ref [23]-[25], cited from earlier work.
The target of data set [5] is T1, SERT. The data set can be described thus: regional brain biodistribution of [18F]FPBM in PCA-treated and control rats. In kind it is in vivo. The conditions noted are these: 60 min, n = 6. The procedure, abridged: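 Male Sprague Dawley rats (12, split into two groups) received PCA 5 mg/kg i.p. or saline daily for 2 consecutive days. Six days later they were given [18F]FPBM i.v. and killed under isoflurane 60 min post-injection. Radioactivity distribution was measured in brain regions only, not peripheral organs.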

Data set [6] deals with dopamine transporter (DAT) (Rattus norvegicus, UniProt P23977). The data set can be described thus: quantitative in vitro autoradiography with [125I]IPT on rat brain sections. In kind it is binding. An outline of the steps:
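Brains from lesioned rats were frozen in OCT, and 20 μm coronal cryosections were desiccated 2 hrs at 4 °C, then stored at −70 °C. Sections were preincubated 20 min at room temperature in 50 mM Na2HPO4/0.32 M sucrose pH 7.4, then incubated 2 hrs with [125I]IPT (13-19 Bq/μL). Rinses: cold buffer 2 × 30 min, then cold water. Film exposure was 24 hrs with 125I homogenate standards (0.04-1.48 kBq/mg). Change = ((R−CB)−(L−CB))/(R−CB)×100, averaged over sections.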

For the next data set, the target named is VMAT2 (Rattus norvegicus, UniProt Q01827). The data set can be described thus: small animal PET imaging with [18F]AV-133 in 6-OHDA unilateral lesioned rats. The data set is classed as in vivo. An outline of the steps: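 Male Sprague Dawley rats with a unilateral left 6-OHDA lesion passed an apomorphine rotation check (0.05 mg/kg s.c., day 21). Under 1.5-2.5% isoflurane, each received [18F]AV-133 (50-57 MBq) by tail vein and was imaged dynamically for 4 hrs (5 min frames, then 15 min frames). ROI analysis on reconstructed images gave % change = ((R striatum − cerebellum) − (L striatum − cerebellum))/(R striatum − cerebellum) × 100.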

Values joined by “and” are separate entries in the source; they are usually repeats but may differ in a detail not shown here. Identical values can stand only once. Like-named read-outs stand apart in the source and are kept apart here.

Chain of VMAT2 (Q01827 whole entry): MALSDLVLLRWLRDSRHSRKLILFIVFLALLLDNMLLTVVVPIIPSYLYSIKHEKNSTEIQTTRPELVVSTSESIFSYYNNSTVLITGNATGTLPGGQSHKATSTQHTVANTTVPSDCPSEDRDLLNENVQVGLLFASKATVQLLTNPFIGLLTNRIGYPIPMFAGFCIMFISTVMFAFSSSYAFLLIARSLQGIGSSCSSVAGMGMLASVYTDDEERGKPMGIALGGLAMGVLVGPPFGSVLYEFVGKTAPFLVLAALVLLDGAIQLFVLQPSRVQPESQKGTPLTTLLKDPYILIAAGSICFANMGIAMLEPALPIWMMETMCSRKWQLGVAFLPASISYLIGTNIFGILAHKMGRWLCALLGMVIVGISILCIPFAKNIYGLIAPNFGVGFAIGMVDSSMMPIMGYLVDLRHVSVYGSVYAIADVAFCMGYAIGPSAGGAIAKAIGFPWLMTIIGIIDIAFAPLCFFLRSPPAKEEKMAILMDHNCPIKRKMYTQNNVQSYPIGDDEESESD
T1 sequence (P31652 whole entry): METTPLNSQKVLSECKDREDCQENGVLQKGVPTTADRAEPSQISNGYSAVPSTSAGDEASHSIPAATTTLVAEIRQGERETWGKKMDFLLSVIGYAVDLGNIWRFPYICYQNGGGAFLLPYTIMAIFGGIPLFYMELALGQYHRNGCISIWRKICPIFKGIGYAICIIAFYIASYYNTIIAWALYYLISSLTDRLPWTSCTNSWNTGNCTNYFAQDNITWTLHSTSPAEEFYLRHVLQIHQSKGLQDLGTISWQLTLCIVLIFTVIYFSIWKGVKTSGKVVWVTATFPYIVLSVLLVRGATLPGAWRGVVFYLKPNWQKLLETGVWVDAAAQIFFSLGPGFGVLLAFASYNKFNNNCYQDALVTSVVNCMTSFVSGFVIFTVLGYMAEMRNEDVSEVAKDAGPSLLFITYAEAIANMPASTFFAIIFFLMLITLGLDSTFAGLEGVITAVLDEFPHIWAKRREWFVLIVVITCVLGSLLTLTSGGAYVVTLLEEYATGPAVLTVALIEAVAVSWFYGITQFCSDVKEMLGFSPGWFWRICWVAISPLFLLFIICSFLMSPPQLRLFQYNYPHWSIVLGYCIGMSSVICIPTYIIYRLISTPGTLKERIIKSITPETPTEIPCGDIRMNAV
Chain of dopamine transporter (DAT) (P23977 whole entry): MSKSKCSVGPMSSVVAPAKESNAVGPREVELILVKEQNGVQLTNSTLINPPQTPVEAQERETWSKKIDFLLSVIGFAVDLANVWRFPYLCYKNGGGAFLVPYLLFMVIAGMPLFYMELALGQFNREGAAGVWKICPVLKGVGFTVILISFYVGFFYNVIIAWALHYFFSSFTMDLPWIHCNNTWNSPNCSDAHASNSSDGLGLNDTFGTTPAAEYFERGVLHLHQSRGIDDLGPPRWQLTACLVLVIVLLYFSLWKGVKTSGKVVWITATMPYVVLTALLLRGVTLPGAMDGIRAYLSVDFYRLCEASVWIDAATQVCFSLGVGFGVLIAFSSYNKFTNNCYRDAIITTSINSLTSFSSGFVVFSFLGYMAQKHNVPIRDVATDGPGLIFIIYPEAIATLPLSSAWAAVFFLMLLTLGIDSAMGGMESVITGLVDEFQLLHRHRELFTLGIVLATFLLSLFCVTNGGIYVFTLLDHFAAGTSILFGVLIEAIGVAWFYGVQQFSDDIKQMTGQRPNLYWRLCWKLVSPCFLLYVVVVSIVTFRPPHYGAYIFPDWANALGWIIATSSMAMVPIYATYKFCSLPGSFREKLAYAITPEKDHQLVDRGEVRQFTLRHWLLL

With `CN(C)Cc1cc(OCCC[18F])ccc1Sc1ccccc1N` [[^18F]FPBM, 2-(2′-((dimethylamino)methyl)-4′-(3-[^18F]-fluoropropoxy)phenylthio)benzenamine], in data set [1], the inhibitory constant (Ki) was 0.38 nM. In addition, the “averaged percent binding reduction of the left rostral striatum brain sections (in vitro autoradiography)” value at SERT [2] (6-OHDA lesioned rat #1, rostral striatum sections) is −5.9%; at SERT [2] (6-OHDA lesioned rat #2, rostral striatum sections), “+2.3%”; at SERT [2] (6-OHDA lesioned rat #3, rostral striatum sections), −37.3%. Also, the “percent binding change in the left striatum (PET), individual scans” value at SERT [3] (6-OHDA lesioned rat #1, 10 days between scans) was −12% and −10%; on SERT [3] (6-OHDA lesioned rat #2, 20 days between scans), −1% and −7%; at SERT [3] (6-OHDA lesioned rat #3, 7 days between scans) it was −42% and −44%. In addition, the “average percent binding change in the left striatum (PET)” value on SERT [3] (6-OHDA lesioned rat #1, n = 2 scans) is −11%; at SERT [3] (6-OHDA lesioned rat #2, n = 2 scans), −4%; on SERT [3] (6-OHDA lesioned rat #3, n = 2 scans) it was −43%; at SERT [3] (normal control rats, n = 2 separate rats, left vs right striatum), “+0.5%”. On SERT [3] (normal control rats, individual values), the “percent binding change in the left striatum (PET), individual rats” value was “+4.5% and −3.5%”. In data set [4] (2 min post-injection), the brain uptake is 0.99 % dose/g. Also, in data set [4] (120 min post-injection), the “target to non-target ratio” value was 7.7. Further, the “ratio vs. CB ± SD, cerebellum” value on SERT [5] (PCA-treated rats) amounted to 1.00 ± 0.34; on SERT [5] (control rats), 1.00 ± 0.33. Besides, the results for the “ratio vs. CB ± SD, cortex” value on SERT [5] (PCA-treated rats) and on SERT [5] (control rats) were 1.93 ± 0.58 and 3.39 ± 1.28, respectively. In addition, the results for the “ratio vs. CB ± SD, hippocampus” value at SERT [5] (PCA-treated rats) and on SERT [5] (control rats) were 2.29 ± 0.56 and 3.09 ± 1.10, respectively. Moreover, the “ratio vs. CB ± SD, hypothalamus” value was 3.87 ± 0.88 on SERT [5] (PCA-treated rats) and 4.61 ± 1.44 on SERT [5] (control rats). Also, the “ratio vs. CB ± SD, remainder” value stood at 2.27 ± 0.53 on SERT [5] (PCA-treated rats) and 3.12 ± 1.12 at SERT [5] (control rats). Further, the “ratio vs. CB ± SD, striatum” value at SERT [5] (PCA-treated rats) is 2.90 ± 1.00; on SERT [5] (control rats) it was 3.70 ± 1.21.
Regarding `COC(=O)C1C(c2ccc(Cl)cc2)CC2CCC1N2CC=C[125I]` (stereo not drawn) [[^125I]IPT, N-(3′-[^125I]-iodopropen-2′-yl)-2-beta-carbomethoxy-3-beta-(4-chlorophenyl) tropane], the “percent change in binding in the left striatum (in vitro autoradiography)” value is −66% in data set [6] (6-OHDA lesioned rat #1), −56% in data set [6] (6-OHDA lesioned rat #2) and −81% in data set [6] (6-OHDA lesioned rat #3).
Consider `COc1cc2c(cc1OCCCF)CCN1CC(CC(C)C)C(O)CC21` (single isomer, unassigned; (+)) [[^18F]AV-133, (+)-2-Hydroxy-3-isobutyl-9-(3-fluoropropoxy)-10-methoxy-1,2,3,4,6,7-hexahydro-11bH-benzo[a]quinolizine], for which the “percent binding change in the left striatum (PET)” value is −87% at VMAT2 (6-OHDA lesioned rat #1, n = 1); −72% on VMAT2 (6-OHDA lesioned rat #2, n = 1); −91% on VMAT2 (6-OHDA lesioned rat #3, n = 1).

For orientation: Ki means a dissociation constant, usually derived from enzyme kinetics or from competition with a known ligand.

(Values after PMC2909692 (Nuclear medicine and biology, 2010).)
